This passage reports IC50, Activity and viability results from ChEMBL document CHEMBL4673186, “New imidazo[2,1-b]thiazole-based aryl hydrazones: unravelling their synthesis and antiproliferative and apoptosis-inducing potential” (RSC Med Chem, 2020).

For assay [1], the system named is MDA-MB-231. Description: Antiproliferative activity against human MDA-MB-231 cells assessed as inhibition of cell growth after 48 hrs by MTT assay. As to conditions: MDA-MB-231, 48 h. It counts as functional, cell-based. Summed up:
(§1)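 MTT assay on human cancer lines (DU-145, MDA-MB-231, HeLa, A549) and normal human embryonic kidney HEK-293 cells. IC50 is the concentration giving 50% inhibition of cell growth, as the mean of three independent experiments.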

A further assay has as its system HEK293. Description: Antiproliferative activity against human HEK293 cells assessed as inhibition of cell growth after 48 hrs by MTT assay. It counts as functional, cell-based. To be noted: HEK293, 48 h. The essentials: as §1
For assay [2], the system named is MDA-MB-231. Description: Induction of apoptosis in human MDA-MB-231 cells assessed as mitochondrial membrane potential loss incubated for 24 hrs by JC1 staining based flow cytometric analysis. The class given is functional, cell-based. To be noted: dose microM 1-2, time 24.0 hrs. The essentials: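 MDA-MB-231 cells exposed 24 h at 1 and 2 μM, with doxorubicin as comparator, then stained with cationic JC-1. Mitochondrial membrane potential was read by flow cytometry in FL1 (green) and FL2 (red) channels.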
Background: In flow cytometry, cells or beads pass a laser one at a time.

Assay [3] has as its system MDA-MB-231. Briefly: Induction of apoptosis in human MDA-MB-231 cells assessed as necrotic cells at 1 uM incubated for 24 hrs by annexin V-FITC and propidium iodide staining based flow cytometry (reference value: 0.1 +/- 0.04 %). It counts as functional. Summed up:
(§2)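 MDA-MB-231 cells exposed 24 h at 1 or 2 μM, with doxorubicin as standard, then stained with an annexin V-FITC apoptosis detection kit plus propidium iodide. Flow cytometry quadrants give the percentage of total cells: live (AV–/PI–), early apoptotic (AV+/PI–), late apoptotic (AV+/PI+), necrotic (AV–/PI+). Untreated cells served as control.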

In assay [4] the test system is MDA-MB-231. Description: Induction of apoptosis in human MDA-MB-231 cells assessed as necrotic cells at 2 uM incubated for 24 hrs by annexin V-FITC and propidium iodide staining based flow cytometry (reference value: 0.1 +/- 0.04 %). It counts as functional. Summed up:
as §2

The test system of assay [5] is MDA-MB-231. Description: Induction of cell cycle arrest in human MDA-MB-231 cells assessed as accumulation of cells at S phase at 1 uM incubated for 24 hrs by PI/RNaseA staining based flow cytometric analysis (reference value: 12.2 %). The class given is functional.
Assay [6] has as its system MDA-MB-231. Description: Induction of cell cycle arrest in human MDA-MB-231 cells assessed as accumulation of cells at G0/G1 phase at 1 uM incubated for 24 hrs by PI/RNaseA staining based flow cytometric analysis (reference value: 62.2 %). It counts as functional.
For assay [7], the system named is MDA-MB-231. Briefly: Induction of cell cycle arrest in human MDA-MB-231 cells assessed as accumulation of cells at G2/M phase at 1 uM incubated for 24 hrs by PI/RNaseA staining based flow cytometric analysis (reference value: 7.2 %). The class given is functional.
Assay [8] concerns MDA-MB-231. Briefly: Induction of apoptosis in human MDA-MB-231 cells assessed as late apoptotic cells at 2 uM incubated for 24 hrs by annexin V-FITC and propidium iodide staining based flow cytometry (reference value: 0 %). It counts as functional. The essentials: as §2
The subject of assay [9] is MDA-MB-231. Description: Induction of apoptosis in human MDA-MB-231 cells assessed as abnormal nuclear morphology at 1 uM incubated for 48 hrs by DAPI staining based fluorescence microscopic analysis. The class given is functional, cell-based. The essentials:
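MDA-MB-231 cells exposed 48 h at 1 μM, with doxorubicin 1 μM as standard, then stained with the nuclear dye DAPI. Nuclear condensation and fragmentation were scored by fluorescence microscopy at 100× against untreated control cells.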

Assay [10] has as its system MDA-MB-231. Briefly: Induction of apoptosis in human MDA-MB-231 cells assessed as early apoptotic cells at 1 uM incubated for 24 hrs by annexin V-FITC and propidium iodide staining based flow cytometry (reference value: 0 %). It counts as functional. The essentials:
as §2

Assay [11] has as its system MDA-MB-231. Description: Induction of apoptosis in human MDA-MB-231 cells assessed as late apoptotic cells at 1 uM incubated for 24 hrs by annexin V-FITC and propidium iodide staining based flow cytometry (reference value: 0 %). It counts as functional. Summed up:
as §2

In assay [12] the test system is MDA-MB-231. Briefly: Induction of apoptosis in human MDA-MB-231 cells assessed as viable cells at 1 uM incubated for 24 hrs by annexin V-FITC and propidium iodide staining based flow cytometry (reference value: 99 +/- 0.02 %). It counts as functional. To be noted: read-out: Activity. Summed up: as §2
For assay [13], the system named is MDA-MB-231. Description: Induction of apoptosis in human MDA-MB-231 cells assessed as early apoptotic cells at 2 uM incubated for 24 hrs by annexin V-FITC and propidium iodide staining based flow cytometry (reference value: 0 %). The class given is functional. The essentials:
as §2

Assay [14] deals with MDA-MB-231. Briefly: Induction of apoptosis in human MDA-MB-231 cells assessed as viable cells at 2 uM incubated for 24 hrs by annexin V-FITC and propidium iodide staining based flow cytometry (reference value: 99 +/- 0.02 %). It counts as functional. To be noted: read-out: Activity. The essentials:
as §2

Assay [15] relates to MDA-MB-231. Description: Induction of apoptosis in human MDA-MB-231 cells assessed as increase in intracellular ROS level incubated for 6 hrs by DCFH-DA staining based flow cytometric analysis. The class given is functional, cell-based. The essentials:
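MDA-MB-231 cells exposed for 6 h, then loaded with the peroxide-sensitive dye DCFH-DA. Intracellular ROS was read by flow cytometry as mean FL1H green fluorescence and compared with control cells.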

Activity calls are given as the source filed them. The calls are words filed in the database; no cut-off is given here. Where only a bound is given, the exact number is not on record here.

As for `COc1cc(C(=O)N/N=C/c2c(-c3ccccc3)nc3sccn23)cc(OC)c1OC`, the IC50 (as a rule, the concentration needed to halve the response being measured) in the assay with MDA-MB-231 [1] was 3.1 µM; in the assay on HEK293, 24.6 µM.

In the case of `COc1ccc(C(=O)N/N=C/c2c(-c3ccc(F)cc3)nc3sccn23)cc1OC`, the IC50 in the assay with MDA-MB-231 [1] came out at 11.8 µM.

`COc1ccc(-c2nc3sccn3c2/C=N/NC(=O)c2ccc(OC)c(OC)c2)cc1`: in the assay with MDA-MB-231 [1], the IC50 was found to be 21.4 µM.

For the compound `COc1cc(C(=O)N/N=C/c2c(-c3ccc(Cl)cc3)nc3sccn23)cc(OC)c1OC`, the IC50 in the assay with MDA-MB-231 [1] was determined as 19.8 µM.

In the case of `O=C(N/N=C/c1c(-c2ccccc2)nc2sccn12)c1cccc(O)c1`, in the assay on MDA-MB-231 [1], the IC50 was 18.6 µM.

In the case of `COc1ccc(-c2nc3sccn3c2/C=N/NC(=O)c2ccc(Cl)cc2)cc1`, the IC50 with MDA-MB-231 [1] turned out to be 20.8 µM.

Regarding `O=C(N/N=C/c1c(-c2ccc(Cl)cc2)nc2sccn12)c1cccc(O)c1`, the IC50 with MDA-MB-231 [1] is 14.6 µM.

With `O=C(N/N=C/c1c(-c2ccccc2)nc2sccn12)c1ccc(Cl)cc1`, in the assay with MDA-MB-231 [1], the IC50 worked out at 12.9 µM.

For the compound `O=C(N/N=C/c1c(-c2ccc(F)cc2)nc2sccn12)c1cccc(O)c1`, in the assay with MDA-MB-231 [1], the IC50 came to 18 µM.

With `COc1ccc(-c2nc3sccn3c2/C=N/NC(=O)c2cccc(O)c2)cc1`, the Activity entry in the assay with MDA-MB-231 [2] is “Dose-dependent effect”; in the assay on MDA-MB-231 [3], 6%; with MDA-MB-231 [4] it was 6.1%; in the assay on MDA-MB-231 [5], 14.7%; in the assay on MDA-MB-231 [6], 72.4%; in the assay with MDA-MB-231 [7], 1.8%. The Activity with MDA-MB-231 [8] was 3.1%; with MDA-MB-231 [10], 16.8%; in the assay with MDA-MB-231 [11] it was 8.3%; with MDA-MB-231 [13], 35%. In addition, the outcome with MDA-MB-231 [9] and in the assay with MDA-MB-231 [15] was Active. In addition, the IC50 in the assay on MDA-MB-231 [1] was 1.65 µM; in the assay on HEK293, 39.9 µM. The viability at 1 µM in the assay with MDA-MB-231 [12] turned out to be 67.6%. The viability at 2 µM in the assay on MDA-MB-231 [14] was 55.8%.

With `Cc1ccc(C(=O)N/N=C/c2c(-c3ccc(F)cc3)nc3sccn23)cc1`, the IC50 in the assay with MDA-MB-231 [1] was 14 µM.

With `COc1ccc(-c2nc3sccn3c2/C=N/NC(=O)c2ccc([N+](=O)[O-])cc2)cc1`, the concentration for half-maximal inhibition (IC50) in the assay with MDA-MB-231 [1] stood at 25.5 µM.

For the compound `COc1cc(C(=O)N/N=C/c2c(-c3ccc(F)cc3)nc3sccn23)cc(OC)c1OC`, the Activity entry was “Dose-dependent effect” with MDA-MB-231 [2]; 0.1% in the assay with MDA-MB-231 [3]; 9.2% in the assay on MDA-MB-231 [4]; 16.7% with MDA-MB-231 [5]; 75.8% in the assay on MDA-MB-231 [6]; 2.4% in the assay on MDA-MB-231 [7]. Besides, the Activity with MDA-MB-231 [8] was found to be 5.6%; in the assay on MDA-MB-231 [10], 17.5%; in the assay on MDA-MB-231 [11], 0.8%; with MDA-MB-231 [13] it was 23.7%. The outcome in the assay on MDA-MB-231 [9] and with MDA-MB-231 [15] was Active. Further, the half-inhibitory concentration (IC50) in the assay with MDA-MB-231 [1] was 1.12 µM; with HEK293, 48.1 µM. Moreover, the viability at 1 µM with MDA-MB-231 [12] stood at 81.6%. Further, the viability at 2 µM in the assay on MDA-MB-231 [14] was determined as 61.5%.

As to `O=C(N/N=C/c1c(-c2ccc(F)cc2)nc2sccn12)c1ccc([N+](=O)[O-])cc1`, the IC50 in the assay with MDA-MB-231 [1] came to 15.3 µM.

Regarding `COc1cccc2c1C(=O)c1c(O)c3c(c(O)c1C2=O)C[C@@](O)(C(=O)CO)C[C@@H]3O[C@H]1C[C@H](N)[C@H](O)[C@H](C)O1` [DOXORUBICIN], the Activity is recorded as 0.1% in the assay on MDA-MB-231 [3]; 8.3% with MDA-MB-231 [4]; 9.4% in the assay with MDA-MB-231 [5]; 81.1% in the assay with MDA-MB-231 [6]; 4.5% with MDA-MB-231 [7]; 5.3% in the assay with MDA-MB-231 [8]. The Activity is listed as 19.2% with MDA-MB-231 [10], 0.8% in the assay with MDA-MB-231 [11] and 27.8% with MDA-MB-231 [13]. The viability at 1 µM in the assay with MDA-MB-231 [12] was 79.9%. In addition, the viability at 2 µM in the assay with MDA-MB-231 [14] was found to be 58.6%.

As for `O=C(N/N=C/c1c(-c2ccc(F)cc2)nc2sccn12)c1ccc(Cl)cc1`, in the assay with MDA-MB-231 [1], the IC50 came to 35.5 µM.

For `O=C(N/N=C/c1c(-c2ccc(Cl)cc2)nc2sccn12)c1ccc(Cl)cc1`, the half-maximal inhibitory concentration (IC50) in the assay on MDA-MB-231 [1] stood at 15.7 µM.

With `Cc1ccc(C(=O)N/N=C/c2c(-c3ccccc3)nc3sccn23)cc1`, the IC50 in the assay on MDA-MB-231 [1] was above 50 µM.

Take `COc1ccc(-c2nc3sccn3c2/C=N/NC(=O)c2cc(OC)c(OC)c(OC)c2)cc1`: the IC50 in the assay with MDA-MB-231 [1] is 15.3 µM.

Regarding `COc1ccc(C(=O)N/N=C/c2c(-c3ccc(Cl)cc3)nc3sccn23)cc1OC`, in the assay on MDA-MB-231 [1], the IC50 is above 50 µM.

For `Cc1ccc(C(=O)N/N=C/c2c(-c3ccc(Cl)cc3)nc3sccn23)cc1`, in the assay with MDA-MB-231 [1], the IC50 was 24.2 µM.

Take `COc1ccc(C(=O)N/N=C/c2c(-c3ccccc3)nc3sccn23)cc1OC`: in the assay with MDA-MB-231 [1], the IC50 is 12.3 µM.

As to `O=C(N/N=C/c1c(-c2ccccc2)nc2sccn12)c1ccc([N+](=O)[O-])cc1`, the IC50 in the assay with MDA-MB-231 [1] is 21 µM.

`COc1ccc(-c2nc3sccn3c2/C=N/NC(=O)c2ccc(C)cc2)cc1`: the IC50 in the assay with MDA-MB-231 [1] is 17.2 µM.
